Tests used:
[1] = test system: L6; experiment: Effect on fatty acid oxidation in rat L6 cells; format: functional, cell-based
Summary of the method: (§1)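 Rat L6 myoblasts differentiated 5 days in 2% serum, then treated 42 h with compound (refreshed at 24 h), followed by 6 h with 0.4 mM palmitate containing [9,10-3H]-palmitic acid on 2% fatty-acid-free BSA. Stopped with 10% TCA; released 3H-H2O collected by overnight equilibration at 50 °C and counted.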

[2] = Plasma Cmax in Sprague-Dawley rat at 0.43 mg/kg, po; format: ADME, organism-based; design: dose 0.43 mg/kg, route oral
Summary of the method: (§2)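 Male SD rats received a single p.o. or i.v. dose (n = 8 per route) in 5% ethanol, 10% HPCD and phosphate buffer, pH 7.5-8.0. At 5, 15, 30, 60, 90, 120, 240 and 360 min one rat was sacrificed per time point. EDTA plasma was assayed by high turbulence LC-MS/MS. Cmax and bioavailability were taken from oral dosing; volume of distribution is at steady state.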

[3] = Half life in Sprague-Dawley rat at 0.43 mg/kg, po; format: ADME, organism-based; design: dose 0.43 mg/kg, route oral; details: in vivo
Summary of the method: (§3)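 Male SD rats dosed once i.v. or p.o. (n = 8 per route), vehicle 5% ethanol, 10% HPCD, phosphate buffer pH 7.5-8.0. One animal sacrificed at each of 5, 15, 30, 60, 90, 120, 240 and 360 min; EDTA plasma analysed by high turbulence LC-MS/MS. Each data point represents one animal.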

[4] = molecular target: T1, Peroxisome proliferator-activated receptor delta (Homo sapiens, UniProt Q03181)
T1 sequence (Q03181 whole entry): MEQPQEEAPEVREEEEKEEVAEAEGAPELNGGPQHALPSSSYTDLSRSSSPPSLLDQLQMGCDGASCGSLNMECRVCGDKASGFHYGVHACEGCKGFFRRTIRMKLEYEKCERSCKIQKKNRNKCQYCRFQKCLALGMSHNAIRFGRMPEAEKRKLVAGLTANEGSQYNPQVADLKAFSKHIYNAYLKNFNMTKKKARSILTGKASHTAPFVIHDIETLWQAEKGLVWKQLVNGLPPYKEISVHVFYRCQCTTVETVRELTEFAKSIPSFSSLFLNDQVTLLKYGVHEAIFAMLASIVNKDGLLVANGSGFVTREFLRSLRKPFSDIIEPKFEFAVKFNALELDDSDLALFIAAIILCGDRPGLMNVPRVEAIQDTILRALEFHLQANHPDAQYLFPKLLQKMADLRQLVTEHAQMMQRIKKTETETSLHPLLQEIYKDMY

[5] = Volume of distribution in Sprague-Dawley rat at 0.20 mg/kg, iv; format: ADME, organism-based; design: dose 0.2 mg/kg, route intravenous; details: in vivo, 0.2 mg/kg, read-out: Vss; summary of the method: as §2
[6] = molecular target: T2, Peroxisome proliferator-activated receptor alpha (Homo sapiens, UniProt Q07869); experiment: Activity at human liver PPAR alpha expressed in HEK293 cells by PPAR-GAL4 transactivation assay; format: cell-based
T2 sequence (Q07869 whole entry): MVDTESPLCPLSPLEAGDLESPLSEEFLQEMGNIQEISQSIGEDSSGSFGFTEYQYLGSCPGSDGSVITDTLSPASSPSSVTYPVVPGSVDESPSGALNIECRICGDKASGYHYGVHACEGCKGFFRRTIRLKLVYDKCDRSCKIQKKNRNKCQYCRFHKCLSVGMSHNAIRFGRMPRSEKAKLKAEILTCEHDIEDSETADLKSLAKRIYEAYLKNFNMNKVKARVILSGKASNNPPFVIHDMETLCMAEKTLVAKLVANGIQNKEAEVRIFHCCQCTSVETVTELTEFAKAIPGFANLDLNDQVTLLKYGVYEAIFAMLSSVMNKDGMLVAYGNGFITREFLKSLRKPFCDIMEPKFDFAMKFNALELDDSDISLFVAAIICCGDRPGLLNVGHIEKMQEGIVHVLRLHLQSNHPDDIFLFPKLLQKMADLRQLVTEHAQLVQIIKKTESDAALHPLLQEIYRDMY

[7] = molecular target: T3, Peroxisome proliferator-activated receptor alpha (Homo sapiens) (UniProt Q07869); experiment: Activity at human liver PPAR alpha expressed in HEK293 cells by GAL4 transactivation assay relative to NNC61-4655; format: cell-based
T3 sequence (whole entry): T2 sequence (Q07869 whole entry)

[8] = Clearance in Sprague-Dawley rat at 0.20 mg/kg, iv; format: ADME, organism-based; design: dose 0.2 mg/kg, route intravenous; details: in vivo, 0.2 mg/kg; summary of the method: as §3
[9] = test system: L6; experiment: Effect on increase in fatty acid oxidation in rat L6 cells relative to GW-501516; format: functional; design: concentration or dose not given beside the values; summary of the method: as §1
[10] = molecular target: T4, Peroxisome proliferator-activated receptor gamma (Homo sapiens, UniProt P37231); format: cell-based, HEK293
T4 sequence (P37231 whole entry): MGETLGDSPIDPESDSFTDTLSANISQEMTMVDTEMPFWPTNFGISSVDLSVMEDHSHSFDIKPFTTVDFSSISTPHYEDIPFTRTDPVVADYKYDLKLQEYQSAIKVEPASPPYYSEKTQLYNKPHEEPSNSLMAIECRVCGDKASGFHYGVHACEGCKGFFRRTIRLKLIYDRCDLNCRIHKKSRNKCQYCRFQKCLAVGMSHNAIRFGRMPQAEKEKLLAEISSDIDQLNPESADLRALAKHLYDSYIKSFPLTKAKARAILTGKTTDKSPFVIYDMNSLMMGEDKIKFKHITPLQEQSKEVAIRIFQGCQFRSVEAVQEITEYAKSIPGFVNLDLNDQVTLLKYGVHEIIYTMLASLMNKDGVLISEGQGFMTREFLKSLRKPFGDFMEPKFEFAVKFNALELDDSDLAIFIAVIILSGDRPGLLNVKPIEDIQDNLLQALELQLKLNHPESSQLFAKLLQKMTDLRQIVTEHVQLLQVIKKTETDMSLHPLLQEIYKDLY

[11] = Volume of distribution in Sprague-Dawley rat at 1.18 mg/kg, iv; format: ADME, organism-based; design: dose 1.18 mg/kg, route intravenous; details: in vivo, read-out: Vss; summary of the method: as §2
[12] = Half life in Sprague-Dawley rat at 2.35 mg/kg, po; format: ADME, organism-based; design: dose 2.35 mg/kg, route oral; details: in vivo; summary of the method: as §3
[13] = Plasma Cmax in Sprague-Dawley rat at 2.35 mg/kg, po; format: ADME, organism-based; design: dose 2.35 mg/kg, route oral; summary of the method: as §2
[14] = Oral bioavailability in Sprague-Dawley rat at 2.35 mg/kg; format: ADME, organism-based; details: in vivo; summary of the method: as §2
[15] = Clearance in Sprague-Dawley rat at 1.18 mg/kg, iv; format: ADME, organism-based; design: dose 1.18 mg/kg, route intravenous; details: in vivo; summary of the method: as §3
[16] = Plasma Cmax in Sprague-Dawley rat at 0.45 mg/kg, po; format: ADME, organism-based; design: dose 0.45 mg/kg, route oral
Summary of the method: (§4)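 Male SD rats, single oral dose in 5% ethanol/10% HPCD/phosphate buffer pH 7.5-8.0, n = 8. One animal was killed at each of 5, 15, 30, 60, 90, 120, 240 and 360 min. EDTA plasma was analysed by turbulent-flow LC-MS/MS. Cmax, half-life and oral bioavailability were taken from the plasma curves, with bioavailability using a parallel i.v. arm.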

[17] = Half life in Sprague-Dawley rat at 0.45 mg/kg, po; format: ADME, organism-based; design: dose 0.45 mg/kg, route oral; details: in vivo; summary of the method: as §4
[18] = Oral bioavailability in Sprague-Dawley rat at 0.45 mg/kg; format: ADME, organism-based; details: in vivo; summary of the method: as §4

## O=C(O)Cc1ccc(OCC=C(c2ccc(Br)cc2)c2ccc(Br)cc2)cc1
[1]
  EC50: 0.204 µM
[2]
  Cmax: 252 ng/mL
[3]
  half-life: 7.45 h
[4]
  EC50: 1.1 µM
[5]
  Vd: 1.4 L/kg
[6]
  EC50: > 10 µM
[7]
  Efficacy: > 14%
[8]
  clearance: 6 mL/min/kg
[9]
  Activity: 62%

## CN(CCOc1ccc(CC2SC(=O)NC2=O)cc1)c1ccccn1 (configuration not stated) [ROSIGLITAZONE]
[1]
  EC50: 5 µM
[7]
  Efficacy: > 24%
[9]
  Activity: 58%

## CC(C)(Oc1ccc(C(=O)c2ccc(Cl)cc2)cc1)C(=O)O [FENOFIBRIC ACID]
[1]
  EC50: 3 µM
[4]
  EC50: > 10 µM
[6]
  EC50: > 10 µM
[7]
  Efficacy: > 94%
[9]
  Activity: 70%

## Cc1cc(SCC=C(c2ccc(Br)cc2)c2ccc(Br)cc2)ccc1OCC(=O)O
[10]
  EC50: > 10 µM
[1]
  EC50: 0.003 µM
[11]
  Vd: 0.9 L/kg
[4]
  EC50: 0.017 µM
[12]
  half-life: 2.52 h
[13]
  Cmax: 887 ng/mL
[14]
  bioavailability: 95%
[15]
  clearance: 10 mL/min/kg
[6]
  EC50: > 10 µM
[7]
  Efficacy: > 22%
[9]
  Activity: 75%

## O=C(O)Cc1ccc(OCC=C(c2ccc(Br)cc2)c2ccc(Br)cc2)c(Cl)c1
[1]
  EC50: 0.379 µM
[16]
  Cmax: 241 ng/mL
[17]
  half-life: 3.02 h
[4]
  EC50: 2.3 µM
[5]
  Vd: 1.4 L/kg
[18]
  bioavailability: 130%
[7]
  Efficacy: < 10%
[8]
  clearance: 7 mL/min/kg
[9]
  Activity: 85%

— ChEMBL document CHEMBL1142981, “Identification and synthesis of a novel selective partial PPARdelta agonist with full efficacy on lipid metabolism in vitro and in vivo” (J Med Chem, 2007)
